TRPC4 PAM: allosterically enhances the mouse TRPC4 cation channel; Q9QUQ5; HEK293 TRPC4beta/mu-opioid, DAMGO EC20, Fluo-4 Ca2+ flux; stronger effect = higher value; B-score at 10 µM; 310,000 compounds, 0.42% hits; AID 2227;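 active = B-score of calcium response area above 5 SD of library B-scores, with initial fluorescence ratio within 5 SD of library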
Kir21 block: Kir2.1 (mouse) channel inhibition; B-score at 10 µM; P35561; HEK293-Kir2.1, FluxOR thallium flux fluorescence; stronger effect = lower value; 310,000 compounds, 0.85% hits;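 active = fluorescence ratio B-score at or below minus 3 SD of library scores, with starting-brightness B-score within 2 SD, cut at about -4.2 in these data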;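 also: channel flux triggered by added potassium and thallium sulfate stimulus; B-score of peak minus minimum fluorescence over baseline after thallium stimulus; more negative B-score means stronger Kir2.1 block with less thallium influx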
TRPC4 block: TRPC4 (mouse) channel inhibition; HEK293 TRPC4beta/mu-opioid, DAMGO-evoked Fluo4 calcium flux; stronger effect = lower value; B-score at 10 µM; 300,000 compounds, 0.39% hits;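 active = B-score over 3 SD under the library average, no early fluorescence shift, positive overall ratio signal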
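material = TRPC4beta/mu-opioid receptor HEK293 cell line | probe or stimulus = sequential submaximal and maximal DAMGO stimulation | compound dosing = one concentration per compound | measured by = Fluo4 Ca2+ flux fluorescence | evaluation = integrated fluorescence ratio relative to baseline, converted to per-well B score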
TRPC4 agonist: TRPC4 (mouse) channel activation; Q9QUQ5; HEK293 TRPC4beta/mu-opioid, Fluo4 calcium fluorescence; stronger effect = higher value; B-score at 10 µM; 310,000 compounds, 0.49% hits;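 active = B-score above 5 SD of library B-scores, and initial fluorescence ratio not above library mean plus 5 SD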;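 also: positive B-score marks a calcium rise read as TRPC4 activation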
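system = HEK293 cells stably co-expressing mouse TRPC4beta and mu-opioid receptor | schedule = Fluo4 dye loading 45 min at room temperature, 110 s recording | measure = B-scored integrated calcium fluorescence ratio | signal = Fluo4 calcium-sensitive dye fluorescence, kinetic, 1 Hz baseline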
TRPC6 activator: mouse TRPC6 channel activation | B-score at 10 µM | AID 2550 | Q61143 | HEK293-TRPC6 membrane potential dye fluorescence; stronger effect = higher value | 310,000 compounds, 0.13% hits;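 active = B-score of the integrated fluorescence ratio above library mean plus 3 SD, and starting fluorescence ratio within library mean plus 5 SD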;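 also: higher score means more depolarization so channel activation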
Target sequence (Q61143 whole entry, looked up): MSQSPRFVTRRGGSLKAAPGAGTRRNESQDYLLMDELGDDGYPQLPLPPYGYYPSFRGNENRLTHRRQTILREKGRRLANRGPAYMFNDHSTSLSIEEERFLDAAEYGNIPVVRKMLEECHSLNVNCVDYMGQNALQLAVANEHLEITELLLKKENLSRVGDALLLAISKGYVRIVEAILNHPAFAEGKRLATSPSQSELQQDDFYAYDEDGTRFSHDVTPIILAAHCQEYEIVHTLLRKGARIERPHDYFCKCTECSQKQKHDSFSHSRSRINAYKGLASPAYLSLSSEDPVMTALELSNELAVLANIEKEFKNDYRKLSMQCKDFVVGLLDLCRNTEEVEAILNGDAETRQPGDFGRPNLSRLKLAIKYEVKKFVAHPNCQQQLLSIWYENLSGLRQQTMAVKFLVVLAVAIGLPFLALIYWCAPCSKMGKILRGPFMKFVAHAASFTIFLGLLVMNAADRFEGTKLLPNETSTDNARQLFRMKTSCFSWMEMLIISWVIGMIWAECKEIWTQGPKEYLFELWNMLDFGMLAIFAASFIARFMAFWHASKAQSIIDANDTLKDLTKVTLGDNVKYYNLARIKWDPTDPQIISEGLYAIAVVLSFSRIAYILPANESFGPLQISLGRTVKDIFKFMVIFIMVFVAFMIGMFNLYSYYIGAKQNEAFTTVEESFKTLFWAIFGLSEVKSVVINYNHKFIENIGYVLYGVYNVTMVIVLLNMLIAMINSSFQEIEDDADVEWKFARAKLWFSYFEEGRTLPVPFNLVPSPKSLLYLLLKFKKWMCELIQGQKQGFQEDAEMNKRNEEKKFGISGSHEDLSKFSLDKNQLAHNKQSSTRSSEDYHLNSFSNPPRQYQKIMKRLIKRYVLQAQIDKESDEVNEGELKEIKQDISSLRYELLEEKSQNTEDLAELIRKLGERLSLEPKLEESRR
TRPC6 inh: inhibitors of mouse TRPC6 channel. 310,000 compounds, 1.1% hits. B-score at 10 µM. HEK293-TRPC6, membrane potential dye, ACh-evoked depolarization; stronger effect = lower value. Q61143;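 active = B-score under library mean minus 3 SD, initial fluorescence not abnormally high, positive integrated signal ratio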;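 also: B-score derived from integrated fluorescence ratio over the kinetic read; more negative B-score means stronger inhibition of depolarization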
Hits are given with their value; . = inactive. This is a sample that favours compounds with a hit; in the whole collection about 2.9% have one here.

SMILES	TRPC4 PAM	Kir21 block	TRPC4 block	TRPC4 agonist	TRPC6 activator	TRPC6 inh
COc1ccc(Cc2nnc(N/N=C/c3ccc(O)cc3O)[nH]c2=O)cc1OC	.	.	.	.	.	.
CCN(CC)C(=O)c1cn(CCC#N)nc1-c1ccc2ccccc2c1	.	.	.	.	.	.
CC(=O)C1=C(O)C(=O)N(Cc2ccccc2)C1c1ccc([N+](=O)[O-])cc1 (configuration not stated)	.	.	-6	.	.	.
COc1ccc(F)cc1C(=O)C1CCCN(Cc2ccc3c(c2)OCCO3)C1 (configuration not stated)	.	.	-7	.	.	.
Cc1cc(C(=O)NNC(=S)Nc2ccccc2)nn1C	.	.	.	.	.	.
CN1CCCC1CCNS(=O)(=O)c1ccc(Br)cc1 (configuration not stated)	.	.	.	.	.	.
COc1ccc(OCc2n(CC(=O)OC3CC(C)CCC3C(C)C)c3ccccc3[n+]2C)cc1 (configuration not stated)	.	-9.9	.	.	.	.
O=S(=O)(c1ccccc1)c1nc(-c2cccc(Cl)c2)oc1N1CCOCC1	10	.	.	.	.	.
CN(C)CCCN(C(=O)c1ccc(S(=O)(=O)N2CCCCCC2)cc1)c1nc2ccc(F)cc2s1	.	-4.95	.	336	.	.
CN(Cc1cn(C)nc1-c1ccc(Oc2ccccc2)cc1)Cc1cnc2ccccn12	.	-5.1	.	.	.	.
O=C1CC(NS(=O)(=O)c2cccs2)CN1c1ccccc1 (configuration not stated)	18	.	.	.	.	.
N#Cc1ccc(-c2nc3cc(Cl)ccc3c(=O)n2O)cc1	.	.	.	.	.	.
Cc1cc(N2CCCN(C)CC2)nc2cc(Cl)ccc12	13	-4.6	.	.	.	.
Cc1cc(C)c(C)c(OCCCOc2cccc3cccnc23)c1	19	.	.	.	.	.
CCOc1ccc(OCC(O)CN2CCc3ccccc3C2)cc1 (configuration not stated)	.	.	.	.	.	.
CN1CCN(c2ccc(NC(=O)c3ccc(-c4cccc([N+](=O)[O-])c4)o3)cc2)CC1	.	.	.	167	.	.
COc1cc(Br)cc(C2C3=C(CCCC3=O)N(c3ccc(F)cc3)C3=C2C(=O)CCC3)c1O	70	.	.	.	.	.
O=C(c1ccc(OC2CCN(Cc3ccccc3C(F)(F)F)CC2)cc1)N1CCCCC1	.	.	.	.	.	.
COc1ccc(S(=O)(=O)N(C)c2ccc(C(=O)Nc3cccnc3)cc2)cc1	.	.	.	.	.	.
Cc1ccc(S(=O)(=O)N2CCN(C(=O)c3ccc(Cl)nc3)CC2)cc1	.	.	.	.	.	.
OC1(c2ccccc2)CCN(Cc2ccccc2)CC1	.	-7.6	.	.	.	.
Cc1cccc(NC(=S)N(CCCN2CCCC2)Cc2cccn2Cc2ccc(Cl)cc2)c1	.	-5.3	.	.	.	.
Clc1cccc(-c2nnc(SC/C=C/c3ccccc3)n2Cc2ccco2)c1	.	.	.	.	.	.
Cc1noc(C)c1CCC(=O)NC1CCCN(Cc2ccc(CC(C)C)cc2)C1 (configuration not stated)	.	.	.	101	.	.
CCN(CC)CCNC(=O)Cn1nc(Cc2ccccc2)c2ccccc2c1=O	.	.	.	.	.	.
SMILES	TRPC4 PAM	Kir21 block	TRPC4 block	TRPC4 agonist	TRPC6 activator	TRPC6 inh
CC(C)c1cccc(OCCCCN(C)C)c1	17	.	.	.	.	.
Cc1cc(C(=O)NCCCN2CCN(c3cc(Cl)ccc3C)CC2)n(-c2ccccc2)n1	.	.	-6	.	.	.
Cc1c(C(=O)c2ccc(Cl)c(Cl)c2)cnc2cc3c(cc12)OCO3	.	.	.	.	.	.
COc1ccc(S(=O)(=O)NCCSCc2ccco2)cc1C	.	.	.	.	.	.
Cc1ccc2nc(N(CCCN(C)C)C(=O)CCc3ccccc3)sc2c1	.	-5.61	.	.	.	.
O=C(/C=C/c1ccc(S(=O)(=O)N2CCOCC2)cc1)NC(=S)Nc1ccc(N2CCOCC2)cc1	12	.	.	.	.	.
CCc1ccc2nc(N(CCCN(C)C)C(=O)c3ccc(S(=O)(=O)N4CCCC4)cc3)sc2c1	.	.	.	.	.	.
Cc1ccc(-n2nc3c(=O)n(CCCC(=O)NCc4cccc(F)c4)nc(C)c3c2C)cc1	.	.	.	.	.	.
